The results in this text go back to PubChem BioAssay AID504531 (The Scripps Research Institute Molecular Screening Center, 2011).

The target of assay [1] is Platelet-activating factor acetylhydrolase 2, cytoplasmic (Mus musculus) (UniProt Q8VDG7). Nature of the assay: in situ PAFAH2 versus pPAFAH selectivity – fluorescence, gel-based ABPP, murine mast cells, selectivity assay for PAFAH2 inhibitor project, late-stage follow-up (AID 504531). The note with it: gel-based ABPP FP-Rh, PAFAH2, at 0.01 µM, stronger effect = higher value. An outline of the steps: (§1)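 Material: murine mast cells treated in situ, then soluble lysate fraction; benchmarks: high control DMSO-only treated cells, low control blank-gel background; schedule: cells 4 h 37 °C, probe 30 min 25 °C; also added: Rhodamine-tagged fluorophosphonate activity probe (FP-Rh), 2 µM final; detection: SDS-PAGE with in-gel fluorescence scanning, band integrated optical density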
Chain of Platelet-activating factor acetylhydrolase 2, cytoplasmic (Mus musculus) (Q8VDG7 whole entry, looked up): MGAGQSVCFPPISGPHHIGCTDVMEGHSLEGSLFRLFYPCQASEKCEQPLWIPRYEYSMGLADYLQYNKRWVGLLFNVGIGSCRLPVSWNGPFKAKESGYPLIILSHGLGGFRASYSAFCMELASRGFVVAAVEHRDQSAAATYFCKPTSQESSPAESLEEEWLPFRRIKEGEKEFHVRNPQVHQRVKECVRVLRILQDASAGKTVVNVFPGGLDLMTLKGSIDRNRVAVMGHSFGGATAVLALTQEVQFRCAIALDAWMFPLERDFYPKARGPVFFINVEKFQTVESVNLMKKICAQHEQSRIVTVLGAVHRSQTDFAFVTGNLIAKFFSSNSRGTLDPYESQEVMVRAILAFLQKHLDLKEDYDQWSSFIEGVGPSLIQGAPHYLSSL

In assay [2] the target is Platelet-activating factor acetylhydrolase (Mus musculus) (UniProt Q60963). The assay is described as above. The conditions noted are these: gel-based ABPP FP-Rh, pPAFAH, at 0.01 µM, stronger effect = higher value. An outline of the steps: as §1
Chain of Platelet-activating factor acetylhydrolase (Mus musculus) (Q60963 whole entry, looked up): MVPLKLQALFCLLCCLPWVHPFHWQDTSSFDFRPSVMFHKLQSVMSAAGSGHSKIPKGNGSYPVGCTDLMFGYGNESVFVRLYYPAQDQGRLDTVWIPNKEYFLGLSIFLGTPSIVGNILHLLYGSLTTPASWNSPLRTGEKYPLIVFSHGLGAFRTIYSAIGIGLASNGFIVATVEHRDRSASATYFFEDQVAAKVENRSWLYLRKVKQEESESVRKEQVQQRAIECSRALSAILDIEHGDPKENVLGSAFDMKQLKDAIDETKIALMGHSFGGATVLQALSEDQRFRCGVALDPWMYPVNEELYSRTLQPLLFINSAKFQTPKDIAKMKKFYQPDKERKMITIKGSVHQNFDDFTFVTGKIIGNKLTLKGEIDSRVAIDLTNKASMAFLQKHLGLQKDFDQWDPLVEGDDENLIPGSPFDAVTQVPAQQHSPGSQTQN

One may read the inhibition as the percentage by which the read-out fell short of the control. Turning to `O=C(N1CCCC1)n1ncc(-c2ccc(-c3ccccc3)cc2)n1`, the inhibition amounted to 100% in assay [1] and 0% in assay [2].
